Screening results from PubChem BioAssay.
DENV2 CPE rescue – DENV2-induced cell death inhibition. AID 651640. actives 1.7% (n = 350,000). DENV2-infected cells, cytopathic effect rescue, plate reader. CPE inhibition, % at 9.99 µM; in the data active = CPE inhibition above about 20%, passing the limit was not always enough; inconclusive = no clear call, values can overlap the other calls; tested in BHK-21 cells
FN deposit inh – fibronectin deposition inhibition; AH1F fibroblasts, Alexa488-fibronectin deposition fluorescence, overnight; inhibition, % at 12.6 µM; actives 0.086% (n = 350,000);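 active = mean inhibition across replicates of 30% or more, regardless of how many single replicates reach that level; inconclusive = mean under 30% yet at least half of replicates reach 30%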
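Material: AH1F fibroblast monolayer depositing Alexa488-labelled fibronectin into matrix / Amount: 10000 AH1F cells per well / Signal: fluorescence 485/525 nm / Medium: DMEM, 2% serum / Compound: single dose, pinned / Incubation: 1 h cell adhesion before compound, then overnight fibronectin incubation / Reagent: Alexa488-FN, 24 nM final / Read-out: inhibition of fibronectin deposition signal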
Cneo AK release – causes C. neoformans cell lysis. adenylate kinase release luminescence, 4 h; normalised: neutral wells 0, clomiphene wells 100. lysis activity, % at 15 µM. actives 0.2% (n = 360,000). AID 651654;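 active = mean lysis activity across replicates of at least 80%, whatever share of replicates individually reach that level; inactive = mean lysis activity below 80%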
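Test system: log-phase Cryptococcus neoformans yeast cells. Input: 5 × 10^6 yeast cells/mL. Medium: fresh YPD growth medium. Doses: single dose. Incubation: static 4 h at 37 °C with compound, 1 h detection. Measured by: luminescent adenylate kinase detection reagent. Read-out: signal increase indicating cell lysis. Benchmarks: Clomiphene.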
PGC1a acetyl inh – modulators of PGC1a acetylation; U2OS PGC1a acetylation, AlphaScreen anti-acetyl-lysine; with virally co-expressed GCN5 acetyltransferase; inhibition, % at 15.6 µM; actives 0.17% (n = 350,000);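 active = every replicate shows inhibition of at least 40%; inconclusive = mean inhibition at least 40% but some replicate below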
F508del corr – CFTR F508del correction in bronchial cells; CFBE cells, YFP halide quenching; stimulated with forskolin plus potentiator P3; % fluorescence drop versus neutral controls; activity (quench increase), % at 7.58 µM; actives 0.36% (n = 350,000); AID 720511;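 active = mean added fluorescence quench of at least 8% versus neutral control, with both replicates also reaching 8%; inconclusive = only one of the mean or replicate conditions met; inactive = mean below 8% and not both replicates reaching 8%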;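 also: cells transiently co-express mutant CFTR-F508del with the halide-sensitive YFP; corrector assay measuring rescue of mutant channel to the surface after 24 h compound exposure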
XiGFP reactiv – X-chromosome reactivation activator. XiGFP mouse fibroblasts, % GFP-positive cells imaging, 3 d; cells co-treated with 5-aza-dC sensitizer; scaled so ellipticine positive control = 100%. activation, % at 7.58 µM. actives 0.055% (n = 360,000). AID 743238;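 active = mean normalized replicate activation at least 10% and every replicate at or above 10%; inconclusive = only one of the two criteria met; inactive = mean below 10% and not all replicates reach 10%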
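Material: XiGFP fibroblasts, SV40-immortalized. Buffer or medium: DMEM plus 5-aza-dC sensitizer. Compound: single concentration per compound, delivered by pin transfer. Times: 3 days compound exposure. Controls: ellipticine 6 µM.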
Large screens that a line does not name were inactive. This is a sample that favours compounds with a hit; in the whole collection about 1.9% have one here.

CN1c2ccc(Br)cc2[C@H]2[C@H](CCN2C(=O)C2CCC2)[C@H]1CO	DENV2 CPE rescue 105 (no result: Cneo AK release)
COc1ccc(-c2ccc3c(c2)[C@H]2[C@H](CCN2S(=O)(=O)c2ccc(OC)cc2)[C@@H](CO)N3)cc1	F508del corr 20
Cc1ccc(S(=O)(=O)N(C)C[C@H]2Oc3c(cccc3N(C)C)C(=O)N([C@@H](C)CO)C[C@H]2C)cc1	Cneo AK release 90
O=C(Nc1nc(-c2ccccn2)cs1)c1ccc(F)c(S(=O)(=O)N2CCOCC2)c1	F508del corr 22
Cc1ccc(OCCC(=O)NNC(=O)c2ccncc2)cc1	none
COc1ccc2oc(C(=O)N3CCN(c4ncccn4)CC3)c(C)c2c1	none (no result: PGC1a acetyl inh)
COC1=C(Nc2ccccc2OC)C(=O)c2ccccc2C1=O	none
Brc1cccc(/C=N\n2cnnc2)c1	none (no result: DENV2 CPE rescue, PGC1a acetyl inh, F508del corr, XiGFP reactiv)
CN1c2ccc(C3=CCCCC3)cc2[C@@H]2[C@@H](CCN2C(=O)C2CC2)[C@@H]1CO	none (no result: Cneo AK release, PGC1a acetyl inh)
CCNC(=O)Nc1ccc2c(c1)C(=O)N(C)[C@H]1CC[C@H](CC(=O)N[C@@H](C)c3ccccc3)O[C@H]1CO2	Cneo AK release 90.6 (no result: FN deposit inh, PGC1a acetyl inh, F508del corr)
Cc1cccc(C(=O)OCC(=O)NCc2ccc(Cl)cc2)c1	DENV2 CPE rescue 29
COc1ccc(-c2sc3ccc(OC)cc3c2C#CCCO)cc1	none (no result: DENV2 CPE rescue, FN deposit inh, F508del corr, XiGFP reactiv)
CO[C@@H]1CN(C)C(=O)c2cc(NC(=O)C3CCOCC3)ccc2OC[C@H](C)NC[C@@H]1C	Cneo AK release 101.7
CCCN1C[C@H](C)[C@@H](OC)CN(C)C(=O)c2cc(NC(=O)C3CCOCC3)ccc2OC[C@H]1C	none
O=C(C[C@H]1C[C@@H]2c3cc(NC(=O)NC4CCCCC4)ccc3O[C@@H]2[C@@H](CO)O1)NCCc1ccccc1	DENV2 CPE rescue 37.2 (no result: FN deposit inh)
O=C(C1CCOCC1)N1C[C@@H]2[C@H](c3ccccc31)[C@@H](CO)N2Cc1ccccc1	none (no result: DENV2 CPE rescue, FN deposit inh)
CC=Cc1ccc2n(c1=O)C[C@@H]1[C@@H](CO)[C@H](C(=O)NCC3CC3)[C@H]2N1CCC (mixture of isomers)	none (no result: FN deposit inh)
O=C(C[C@H]1C[C@@H]2c3cc(NC(=O)c4cccnc4)ccc3O[C@@H]2[C@@H](CO)O1)NC1CCCCC1	none (no result: FN deposit inh)
COc1ccc(NC(=O)N(C)C[C@@H]2Oc3c(NC(=O)Nc4ccc(C(F)(F)F)cc4)cccc3C(=O)N([C@@H](C)CO)C[C@@H]2C)cc1	none (no result: DENV2 CPE rescue, FN deposit inh, Cneo AK release)
Cc1ccc(S(=O)(=O)Nc2cccc3c2O[C@H](CN(C)Cc2ccc(C(=O)Nc4ccccc4N)cc2)[C@H](C)CN([C@H](C)CO)C3=O)cc1	DENV2 CPE rescue 21 (no result: FN deposit inh)
COc1cc(Nc2ccn3nccc3n2)cc(OC)c1OC	DENV2 CPE rescue 23
Cc1cc(C)n2ncc(C(=O)NCc3ccc(Cl)cc3)c2n1	FN deposit inh 46 (no result: DENV2 CPE rescue, F508del corr, XiGFP reactiv)
C[C@H]1CN([C@@H](C)CO)S(=O)(=O)c2ccc(C#Cc3ccccc3)cc2O[C@H]1CN(C)CC1CC1	DENV2 CPE rescue 35
COc1ccc(N(C(=O)c2ccncc2)S(=O)(=O)c2ccc3c4c(cccc24)C(=O)N3C)cc1	none (no result: FN deposit inh, Cneo AK release, F508del corr)
COc1ccc2c3c(n(C)c2c1)[C@@H](CO)N(C(=O)CN1CCOCC1)CC31CN(C(=O)C2CC2)C1	none (no result: FN deposit inh, Cneo AK release)
CCOC(=O)c1sc2nc(C)nc(NCc3ccccc3OC)c2c1C	PGC1a acetyl inh 63
CCOC(=O)/C=c1\s/c(=C\c2ccc3cc(OC)ccc3c2)c(=O)n1CC(=O)NCc1ccc2c(c1)OCO2	XiGFP reactiv 28 (no result: Cneo AK release, PGC1a acetyl inh)
Cc1ccc(N(C(=O)c2nsc(Cl)c2Cl)C(C(=O)NC2CCCC2)c2ccc(O)cc2)cc1C (configuration not stated)	DENV2 CPE rescue 84 (no result: Cneo AK release, PGC1a acetyl inh)
O=C(O)COc1ccc(/C=C2/SC(=S)N(Cc3ccccc3)C2=O)cc1	PGC1a acetyl inh 72
CCc1ccccc1NC(=O)CN1CCN(C(=O)CN2C(=O)NC3(CCCCC3C)C2=O)CC1 (configuration not stated)	none
CC(C)Nc1nc(Nc2ccc(C#N)cc2)c2sccc2n1	F508del corr 8.1 (no result: PGC1a acetyl inh)
COc1ccc(NC(=O)Nc2ccc3c(c2)C(=O)N([C@H](C)CO)C[C@H](C)[C@H](CN(C)C(=O)Cc2ccccc2)OCCCC[C@@H](C)O3)cc1	none (no result: FN deposit inh)
COc1ccc2c(c1)c(CC(=O)OCC(=O)O)c(C)n2C(=O)c1ccc(Cl)cc1	F508del corr 8.5
Cc1ccc(F)cc1C(=O)N1CCCCC1c1cc(C(=O)NC(C)C)no1 (configuration not stated)	DENV2 CPE rescue 56.1
CCOC(=O)CCCCCC(=O)Nc1ccc2c(c1)C(=O)N([C@@H](C)CO)C[C@H](C)[C@H](CN(C)S(=O)(=O)c1ccc(F)cc1)O2	none (no result: DENV2 CPE rescue, Cneo AK release, PGC1a acetyl inh, F508del corr)
O=C(Nc1ccccc1)N1CCCCN2[C@H](C1)[C@@H](c1ccc(-c3ccccc3F)cc1)[C@@H]2CO	DENV2 CPE rescue 33 (no result: FN deposit inh)
CC(C)NC(=O)N[C@@H]1C=C[C@H](CC(=O)N2CCCCC2)O[C@H]1CO	none
O=C(c1ccc(N2CCN(C(=O)c3ccc(F)c(F)c3)CC2)cc1)c1cccc(F)c1	DENV2 CPE rescue inconclusive (no result: FN deposit inh, PGC1a acetyl inh)
CCCC(=O)Nc1ccc2c(c1)C(=O)N(C)[C@@H]1CC[C@H](CC(=O)NCc3ccccc3F)O[C@H]1CO2	none
COc1ccc(CC(=O)NNC(=O)COc2ccc(C)cc2)cc1S(=O)(=O)N1CCOCC1	DENV2 CPE rescue 40.3
Cc1cc2nc(N3CCN(C(=O)c4cccs4)CC3)sc2cc1C	DENV2 CPE rescue inconclusive (no result: PGC1a acetyl inh)
C[C@@H]1CN([C@H](C)CO)C(=O)c2cc(NC(=O)Nc3ccc(C(F)(F)F)cc3)ccc2O[C@H]1CN(C)Cc1ccc(-c2ccccc2)cc1	none (no result: FN deposit inh)
O=C(C[C@H]1C[C@H]2c3cc(NC(=O)NC4CCCCC4)ccc3O[C@H]2[C@H](CO)O1)NCC(F)(F)F	DENV2 CPE rescue 48.7 (no result: FN deposit inh)
